Most compounds without a hit are left out; they make up all but 1.3% or so of the library.
mABHD4 FP = ABHD4 inhibitors, primary screen, biochemical, fluorescence polarization, mouse | AID 720543, 2013 | (Lyso)-N-acylphosphatidylethanolamine lipase (Mus musculus), Q8VD66 | purified mABHD4, FP-Rh probe fluorescence polarization | 0.54% of 370,000 active | inhibition, % at 8.92 µM;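 active = inhibition exceeding the mean over every tested compound plus 3 SD, cut at about 30% in these data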
Target sequence (Q8VD66 whole entry, looked up): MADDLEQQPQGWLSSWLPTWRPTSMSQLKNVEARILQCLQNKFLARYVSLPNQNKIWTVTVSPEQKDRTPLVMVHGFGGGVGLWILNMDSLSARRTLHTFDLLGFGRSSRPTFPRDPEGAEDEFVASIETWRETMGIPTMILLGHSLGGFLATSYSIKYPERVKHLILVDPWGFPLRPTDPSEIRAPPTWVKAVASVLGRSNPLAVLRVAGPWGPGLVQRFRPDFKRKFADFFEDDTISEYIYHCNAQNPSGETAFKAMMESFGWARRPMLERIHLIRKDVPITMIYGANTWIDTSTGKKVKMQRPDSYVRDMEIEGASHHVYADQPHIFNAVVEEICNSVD
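assay system = mABHD4 protein | compound dosing = single nominal dose of 8.92 µM, 0.89% DMSO final | read-out basis = percent inhibition of probe binding, normalized to plate controls | schedule = Enzyme–compound pre-incubation 45 min, then probe 60 min, both 25 °C | detection = fluorescence polarization, excitation 525 nm, emission 598 nm, BODIPY TMR filters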
Tn6 DDE FP = inhibitors of Tn6 peptide binding to fibrin DD(E), primary screen, biochemical, fluorescence polarization, human fibrin, Tn6 probe; Fibrinogen beta chain (Homo sapiens), P02675; Fibrin DD(E) TRITC-Tn6 fluorescence polarization displacement; inhibition, % at 8.3 µM; 0.21% of 370,000 active;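 active = inhibition above a per-campaign cutoff: mean of compounds within control limits plus 3 SD, cut at about 15% in these data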
TCR-CD3 inh = inhibitors of human TCR-CD3 interaction, primary screen, biochemical, fluorescence, TAMRA-labeled TCR probe; T-cell receptor (TCR); inhibition, % at 9.4 µM; 0.37% of 360,000 active; AID 651800, 2012;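 note: recombinant mutant TCR 2C K166C tagged with TAMRA read by polarization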
DDE Tn7 FP inh = inhibitors of Tn7 peptide binding to fibrin DD(E), primary screen, biochemical, fluorescence polarization, human fibrin, Tn7 probe | 0.13% of 370,000 active | FP displacement of FITC-Tn7 peptide from fibrin DD(E); 0% = median of compound wells per plate | Fibrinogen beta chain (Homo sapiens), P02675 | AID 720508, 2013 | inhibition, % at 8.3 µM;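 active = inhibition above the mean of compounds falling within the control limits plus 3 SD of them, cut at about 14% in these data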
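Assay system: Human clot-derived fibrin DD(E) complex | Buffer or medium: Tris/NaCl/CaCl2 buffer, pH 7.8 | Repeats: One replicate per compound | Benchmarks: Aha-Tn7 high control | Measure: % inhibition scaled between sample-field median and high-control FP | Schedule: 10 min plus 3 h, room temperature | Signal: Fluorescence polarization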
HTRA1 inhibitor = HTRA1 serine protease inhibitors, primary screen, biochemical, fluorescence polarization, HTS; Q92743; recombinant HTRA1, FP-rhodamine activity-based probe; inhibition, % at 5.96 µM; 0.5% of 340,000 active; AID 504803, 2011; in the data active = inhibition above about 36%
HTRA1 inh conf = HTRA1 protease inhibitors, retest, confirmation, biochemical, fluorescence polarization; AID 540248, 2011; 66% of 1,600 active; shares compounds with HTRA1 inhibitor; recombinant HTRA1, FP-rhodamine activity-based probe; inhibition, % at 5.96 µM;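 active = mean inhibition over three repeats above a set limit taken from the earlier primary screen, cut at about 37% in these data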;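 note: inhibitors block probe binding so polarization drops and inhibition rises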
BSA TAMRA ctr = compounds interfering with TAMRA-BSA probe, counter-screen for TCR-CD3 interaction inhibitor project, biochemical, fluorescence, TAMRA-labeled BSA; shares compounds with TCR-CD3 inh; TAMRA-labeled BSA probe fluorescence counterscreen; inhibition, % at 9.4 µM; 10% of 1,200 active; in the data active = inhibition above about 23%
TCR-CD3 conf = TCR-CD3 interaction inhibitors, retest, confirmation, biochemical, fluorescence, TAMRA-labeled TCR probe. shares compounds with TCR-CD3 inh. TAMRA-labeled TCR probe fluorescence binding assay. inhibition, % at 9.4 µM. 48% of 1,200 active. AID 652036, 2013
DDE Tn6 FP ctr = counter-screen hit for Tn6 peptide-fibrin DD(E) binding disruption. shares compounds with Tn6 DDE FP. TRITC-Tn6 fluorescence polarization displacement; 0% = median of compound wells, not DMSO. inhibition, % at 8.3 µM. 2% of 680 active. AID 720621;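 active = inhibition above the mean of test compounds lying between the control limits plus 3 SD of those, cut at about 14% in these data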
DDE Tn6 confirm = inhibitors of Tn6 peptide binding to fibrin DD(E), confirmation, biochemical, fluorescence polarization, human fibrin, Tn6 probe. FP displacement of TRITC-Tn6 peptide from DD(E); 0% = per-plate median of test wells. 10% of 680 active. shares compounds with Tn6 DDE FP. inhibition, % at 8.3 µM. AID 720631, 2013;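 active = inhibition above the mean of compounds lying within the control limits plus 3 SD, cut at about 16% in these data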
ABHD4 confirm = ABHD4 inhibitors, retest, confirmation, biochemical, fluorescence polarization, mouse; 55% of 1,800 active; purified mABHD4, FP-Rh probe fluorescence polarization; inhibition, % at 8.92 µM; AID 720658, 2013; shares compounds with mABHD4 FP;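 active = mean inhibition across replicates above the hit cutoff set in the primary screen, cut at about 30% in these data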
Numbers stand for hits; 0 = inactive; - = not tested or not shown. Cut-off read from the data, not from the text of the source, unless noted: active = inhibition above about 19%; inactive = the rest.

SMILES	mABHD4 FP	Tn6 DDE FP	TCR-CD3 inh	DDE Tn7 FP inh	HTRA1 inhibitor	HTRA1 inh conf	ABHD4 confirm	others
Cc1ccc(NC(=O)CSc2nnc(NC(=O)C(C)C)s2)c(C)c1	0	0	0	0	0	-	-
COc1ccc(CCn2c(O)cc3nn(-c4nc5ccccc5s4)c(=O)c-3c2C)cc1	36.9	0	0	0	41.7	88.0	0
Cc1ccc2oc(C(=O)Nc3ccc(S(=O)(=O)Nc4onc(C)c4C)cc3)c(C)c2c1	0	0	0	0	0	-	-
Cc1ccc(C2=C(O)C(=O)C(c3ccc(C)cc3)=C(O)C2=O)cc1	46	0	0	0	85	98	60
O=C(NCc1ccccn1)C1Nc2ccc(OC(F)(F)F)cc2C2C=CCC12 (stereo unspecified)	48	0	0	0	43	0	0
CCc1ccccc1N(CC(=O)NCc1ccco1)C(=O)c1snc(C(N)=O)c1N	0	0	0	0	0	-	-
Cc1ccc(S(=O)(=O)Nc2nc3ccccc3nc2NCc2ccco2)cc1	55	44	67	0	43	0	0	BSA TAMRA ctr=0;TCR-CD3 conf=0
COc1cc(/C=N/NC(=S)NCc2ccco2)cc(OC)c1OC	0	0	0	0	0	-	-
Brc1ccc(N/N=C(/N=Nc2nn[nH]n2)c2ccccc2)cc1	90.9	0	0	0	61.8	87.8	104.2
CCOC(=O)c1cnc2nc(Cc3ccccc3)[nH]n2c1=O	0	0	0	0	0	-	-
O=C(CNC(=O)C1CCCCC1)OCC(=O)c1cccc(Cl)c1	0	0	0	0	0	-	-
O=S(=O)(c1ccc(F)cc1)N1CN(Cc2ccco2)c2nc3ccccc3nc21	45	36	46	0	46	0	0	BSA TAMRA ctr=0;TCR-CD3 conf=0;DDE Tn6 FP ctr=0;DDE Tn6 confirm=0
CC(C)=CCN1CCN(CCC2=C(C)CCCC2(C)C)CC1CCO (stereo unspecified)	0	0	0	0	0	-	-
Cc1nn(Cc2ccccc2)c2c1C(c1ccncc1)C(C#N)=C(N)O2 (stereo unspecified)	0	0	0	0	0	-	-
O=C(NCc1ccco1)c1ccc(COc2cccc3ccccc23)cc1	0	0	0	0	0	-	-
CC(C)C(=O)NNC(=O)c1c(O)c2ccccc2[nH]c1=O	0	0	0	0	0	-	-
COc1ccc(OC)c(NC(=O)CSc2nnc(CNC(=O)c3ccccc3F)o2)c1	0	0	0	0	0	-	-
CC(=O)c1ccc(NC(=S)NC(=O)/C=C/c2ccccc2)cc1	0	0	0	0	0	-	-
CN1CCc2cccc3c2[C@H]1Cc1ccc(O)c(O)c1-3	88.3	0	0	0	59.1	50.4	0
